# Assay results from PubChem BioAssay.
# Active and inactive are the calls of the source.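 The calls were made as follows, unless noted: active = a full or partial loss of lipid-probe fluorescence in the fish gall bladder, intestine or both, judged by eye; inactive = no fluorescence loss, or compound toxic to the fish.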
# Assays:
# [1] = inhibitors of TNFa-induced NFkB p65 translocation, primary screen, imaging, HUVEC, MLSMR starter and 10KST1 sets (AID 438;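 active = inhibition above 20% together with a positive visual image hit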;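 also: compound added about 3h40 before a 20 min TNFalpha stimulation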;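 as to inhibition: signal is the nuclear over cytoplasmic p65 intensity ratio per well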); conditions: HUVEC TNFa-induced p65 nuclear translocation; cell count: measured here: nuclei count (cytotoxicity indicator), at 2.08 µM; inhibition: at 2 µM, stronger effect = higher value, 0% TNFa-plus-vehicle, 100% no-TNFa wells
# [2] = inhibitors of E-selectin induction by TNFa, primary screen, imaging, HUVEC, immunofluorescence, MLSMR starter and 10KST1 sets (AID 487;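 active = visually confirmed hit in the image check and inhibition above 20%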;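 as to inhibition: signal is fraction of cell area covered by stained E-selectin grains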;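 as to nuclei count: 100% = median nuclei count of all wells on the same plate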); conditions: HUVEC TNFalpha-induced E-selectin immunofluorescence imaging, at 2 µM; inhibition: stronger effect = higher value; nuclei count: measured here: cell number, toxicity
# [3] = DUSP6 inhibitors restoring Erk phosphorylation by chemical complementation, primary imaging in DUSP6-transfected HeLa (AID 609;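 active = compounds giving at least 50% inhibition in the cell-based MKP-3 phosphatase rescue imaging test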;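 as to inhibition: phospho-Erk level distribution per well compared with pooled transfected vehicle control wells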); conditions: HeLa MKP-3 transfected, phospho-Erk imaging KS statistic, at 10 µM, cells stimulated with TPA for 15 min
# [4] = target: Dual specificity protein phosphatase 6 (Homo sapiens) (UniProt Q16828); assay: as above; conditions: HeLa MKP-3 transfected, phospho-Erk imaging KS statistic; at 10 µM; stronger effect = higher value; cells stimulated with TPA for 15 min
# Sequence of Dual specificity protein phosphatase 6 (Homo sapiens) (Q16828 whole entry, looked up): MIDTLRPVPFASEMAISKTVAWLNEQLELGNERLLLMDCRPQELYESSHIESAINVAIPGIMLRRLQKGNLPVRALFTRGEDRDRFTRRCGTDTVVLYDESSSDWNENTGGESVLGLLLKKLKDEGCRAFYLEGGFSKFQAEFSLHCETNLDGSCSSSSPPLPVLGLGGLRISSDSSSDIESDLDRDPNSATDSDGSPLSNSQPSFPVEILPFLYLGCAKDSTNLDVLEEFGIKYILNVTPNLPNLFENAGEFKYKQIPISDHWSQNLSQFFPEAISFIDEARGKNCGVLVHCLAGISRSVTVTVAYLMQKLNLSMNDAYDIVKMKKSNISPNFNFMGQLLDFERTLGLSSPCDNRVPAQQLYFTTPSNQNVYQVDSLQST
# [5] = target: Voltage-gated potassium channel subunit beta-2 (Rattus norvegicus) (UniProt P62483); assay: KvBeta enzyme negative modulators, primary screen, biochemical, NADPH fluorescence (AID 622;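 active = fluorescence slope higher than the sample average by over 3 SD, cut at about -0.22 in these data, passing the limit was not always enough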;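 also: slope of raw intensity against log time taken from 70 to 1610 s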); conditions: recombinant KvBeta, 4-cyanobenzaldehyde reduction, at 10 µM, stronger effect = higher value
# Sequence of Voltage-gated potassium channel subunit beta-2 (Rattus norvegicus) (P62483 whole entry, looked up): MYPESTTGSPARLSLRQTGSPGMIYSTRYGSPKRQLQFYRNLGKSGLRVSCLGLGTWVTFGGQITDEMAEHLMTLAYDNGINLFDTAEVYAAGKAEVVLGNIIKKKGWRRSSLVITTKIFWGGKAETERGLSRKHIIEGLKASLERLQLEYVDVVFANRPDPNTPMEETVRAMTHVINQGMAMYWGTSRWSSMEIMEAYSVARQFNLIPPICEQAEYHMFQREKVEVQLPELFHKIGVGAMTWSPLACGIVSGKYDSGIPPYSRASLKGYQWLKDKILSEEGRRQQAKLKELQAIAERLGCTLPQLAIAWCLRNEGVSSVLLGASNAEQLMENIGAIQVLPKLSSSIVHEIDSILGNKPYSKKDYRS
# [6] = target: Voltage-gated potassium channel subunit beta-2 (Rattus norvegicus) (UniProt P62483); assay: KvBeta positive modulators, primary screen, biochemical, NADPH fluorescence (AID 623;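 active = NADPH fluorescence slope more negative than the mean of all samples by about 3 SD, 99.7% confidence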;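 also: fluorescence intensity change per second fitted from 20 to 320 s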); conditions: Recombinant KvBeta, NADPH fluorescence decrease slope, 10 min; at 10 µM; stronger effect = lower value
# [7] = target: Muscarinic acetylcholine receptor M4 (Homo sapiens) (UniProt P08173); assay: compounds altering M4/GIRK thallium flux, either direction, primary screen, M4 allosteric agonist project, cell-based, HEK293 M4/GIRK, BTC-AM (AID 625;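 active = fluorescence slope after compound addition differing from the mean of all tested samples at 99.7% confidence, mostly higher but some lower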;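 also: thallium influx through GIRK channels coupled to M4 in HEK293 cells with BTC-AM dye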); conditions: at 10 µM, actives lie on both sides
# Sequence of Muscarinic acetylcholine receptor M4 (Homo sapiens) (P08173 whole entry, looked up): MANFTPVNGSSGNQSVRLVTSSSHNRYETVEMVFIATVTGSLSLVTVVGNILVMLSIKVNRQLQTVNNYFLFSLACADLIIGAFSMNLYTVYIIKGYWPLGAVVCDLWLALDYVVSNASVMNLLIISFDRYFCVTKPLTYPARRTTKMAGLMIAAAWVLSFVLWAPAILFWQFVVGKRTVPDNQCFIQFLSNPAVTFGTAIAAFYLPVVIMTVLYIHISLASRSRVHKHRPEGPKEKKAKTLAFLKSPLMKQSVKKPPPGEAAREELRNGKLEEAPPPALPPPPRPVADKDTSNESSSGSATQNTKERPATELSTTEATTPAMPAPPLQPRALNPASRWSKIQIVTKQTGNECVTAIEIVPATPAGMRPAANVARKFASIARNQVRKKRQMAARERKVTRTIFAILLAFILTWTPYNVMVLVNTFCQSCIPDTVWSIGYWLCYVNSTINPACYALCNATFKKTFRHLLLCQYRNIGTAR
# Summary of the method: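 assay system = HEK293 cells with M4 receptor and GIRK channels | medium = pH 7.3 thallium assay buffer | doses = 10 µM final, single point | timing = cells overnight at 37 °C, BTC-AM loading 1 h, reads 2 min total | signal = BTC-AM fluorescence, 1 Hz kinetic reads | read-out = post-addition slope, 15–24 s, of baseline-normalized fluorescence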
# [8] = inhibitors of larval lipid processing in zebrafish, primary screen, whole organism, PED6 fluorescence, gall bladder and intestine (AID 686); conditions: Zebrafish larvae PED6 lipid processing, fluorescence scoring; screened at 20 µM (by protocol);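 also: larvae 5 to 7 days old with five fish per well; signal comes from phospholipase A2 cleavage of quenched PED6 carried via bile; overnight exposure to compound and PED6 before scoring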
# Summary of the method: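 Also added: quenched phospholipase substrate PED6, 100 nM final, ingested by larvae; System: zebrafish larvae, 5-7 d; Quantity: 5 larvae per well; Compound: 20 µM single dose; Schedule: overnight compound and PED6 incubation; Read-out: visual per-well fluorescence inhibition score; Measured by: By-eye fluorescence microscopy; Medium: E3.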
# [9] = inhibitors of Chlamydomonas gravitaxis, primary screen, whole organism, Chlamydomonas reinhardtii, WT vs cilia-less mutant, absorbance, 96-well (AID 463189;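 active = inhibition at or above 50% relative to wild type and mutant plate controls; inactive = inhibition below 50%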;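 also: 0% = wild type cc124 cells in DMSO and 100% = ciliumless bld1 mutant cells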); conditions: OD600 absorbance, 2 days, at 10 µM, stronger effect = higher value
# [10] = measured here: cell density z-score
# [11] = measured here: nuclear c-Myc green intensity z-score
# [12] = measured here: nuclear pErk red intensity z-score, stronger effect = higher value
Structure (SMILES),cell count [1],inhibition [1],inhibition [2],nuclei count [2] [%],"z-score [3, 10]","z-score [3, 11]","z-score [3, 12]",inhibition [4],fluorescence slope [5],NADPH fluorescence slope [6],fluorescence slope [7],outcome [8],inhibition [9]
CCCCOc1ccc(C(=O)NCC(=O)NCC(=O)OCC)cc1,357,-8.2% (inactive),-101% (inactive),108,-0.206,0.434,-0.573,-6.59% (inactive),-0.49 (inactive),4.9e-06 (inactive),0.00496 (inactive),inactive,-13.2% (inactive)
CCCCSc1nnc2n(CCc3ccccc3)c(=O)c3c4c(sc3n12)COC(C)(C)C4,533,-4.4% (inactive),-25.9% (inactive),170,1.42,-1.24,0.334,11.9% (inactive),-0.334 (inactive),-6.5e-06 (inactive),0.00807 (inactive),inactive,129% (active)
CC12CCC(=O)N1c1c(sc3nc(N4CCOCC4)c4c(c13)CCCC4)C(=O)N2 (stereo not drawn),363,1.4% (inactive),-105% (inactive),122,-0.444,1.24,0.642,5.42% (inactive),-0.316 (inactive),-5.5e-05 (inactive),0.00445 (inactive),inactive,26.7% (inactive)
CN1CCN(Cc2c(O)c(Cl)cc3c(-c4ccccc4)cc(=O)oc23)CC1,601,-8.3% (inactive),-38.4% (inactive),108,-0.109,-0.251,-0.155,2.46% (inactive),-0.232 (inactive),-2.2e-05 (inactive),0.00592 (inactive),inactive,10.5% (inactive)
COc1cc(S(=O)(=O)N2CCN(c3ccc(F)cc3)CC2)ccc1Cl,609,-2.2% (inactive),-32.9% (inactive),124,-0.486,-0.838,0.956,-7.67% (inactive),-0.449 (inactive),-4.1e-05 (inactive),0.00423 (inactive),inactive,-4.27% (inactive)
COc1ccc(C2NC3=C(CCC3)C3(C#N)C(OC)(OC)N=C(N)C23C#N)cc1 (stereo not drawn),535,-13.1% (inactive),-35.8% (inactive),134,-0.336,0.913,0.179,1.42% (inactive),-0.438 (inactive),-3.3e-05 (inactive),0.0052 (inactive),inactive,30.4% (inactive)
